TRPC4 inh – inhibitors of mouse TRPC4 channel, primary screen, Fluo4 calcium, HEK293 TRPC4beta/mu-opioid cells. Short transient receptor potential channel 4 (Mus musculus), Q9QUQ5. DAMGO-evoked Fluo4 calcium flux; hits give low values. B-score at 10 µM. 0.39% of 300,000 active. AID 2247, 2010;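 active = B-score over 3 SD under the library average, no early fluorescence shift, positive overall ratio signal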
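Material: HEK293 cells with stable TRPC4beta plus mu-opioid receptor expression / Probe or stimulus: DAMGO in two steps, submaximal then maximal / Compound: single concentration per test compound / Technique: kinetic Fluo4 fluorescence imaging of calcium influx / Read-out: per-well B score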
TRPC6 activator – mouse TRPC6 channel activators, primary screen, cell-based, HEK293, membrane potential dye. Short transient receptor potential channel 6 (Mus musculus), Q61143. B-score at 10 µM. 0.13% of 310,000 active. HEK293-TRPC6 membrane potential dye fluorescence; hits give high values;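 active = B-score of the integrated fluorescence ratio above library mean plus 3 SD, and starting fluorescence ratio within library mean plus 5 SD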;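 also: higher score means more depolarization so channel activation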
Target sequence (Q61143 whole entry, looked up): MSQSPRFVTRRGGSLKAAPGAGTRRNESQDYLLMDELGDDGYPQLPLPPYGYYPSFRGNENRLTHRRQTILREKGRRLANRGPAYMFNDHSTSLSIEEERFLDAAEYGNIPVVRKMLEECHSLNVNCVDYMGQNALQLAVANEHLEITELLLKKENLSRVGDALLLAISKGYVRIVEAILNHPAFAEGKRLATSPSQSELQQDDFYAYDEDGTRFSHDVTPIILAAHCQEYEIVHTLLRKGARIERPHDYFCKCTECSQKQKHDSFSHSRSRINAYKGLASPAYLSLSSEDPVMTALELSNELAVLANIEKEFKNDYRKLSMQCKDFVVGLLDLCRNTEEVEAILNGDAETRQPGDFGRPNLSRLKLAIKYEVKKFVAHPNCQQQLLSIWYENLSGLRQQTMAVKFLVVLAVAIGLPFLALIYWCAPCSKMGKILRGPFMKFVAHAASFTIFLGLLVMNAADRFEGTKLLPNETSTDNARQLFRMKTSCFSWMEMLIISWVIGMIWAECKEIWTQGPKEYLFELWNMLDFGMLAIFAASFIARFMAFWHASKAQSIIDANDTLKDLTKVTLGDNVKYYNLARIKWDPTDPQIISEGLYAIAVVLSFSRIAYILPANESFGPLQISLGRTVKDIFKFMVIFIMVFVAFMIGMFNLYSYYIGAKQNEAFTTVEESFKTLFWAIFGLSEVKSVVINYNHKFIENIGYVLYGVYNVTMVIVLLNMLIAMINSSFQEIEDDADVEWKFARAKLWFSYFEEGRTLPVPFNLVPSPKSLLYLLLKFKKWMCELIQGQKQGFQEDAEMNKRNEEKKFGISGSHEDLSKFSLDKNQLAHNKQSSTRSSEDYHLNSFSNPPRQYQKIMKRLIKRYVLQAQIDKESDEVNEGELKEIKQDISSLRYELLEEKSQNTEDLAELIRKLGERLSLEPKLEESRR
TRPC4 agonist – activators of mouse TRPC4 channel, primary screen, Fluo4 calcium, HEK293 TRPC4beta/mu-opioid cells. Short transient receptor potential channel 4 (Mus musculus), Q9QUQ5. Fluo4 calcium fluorescence; hits give high values. B-score at 10 µM. 0.49% of 310,000 active. AID 2237, 2010;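 active = B-score above 5 SD of library B-scores, and initial fluorescence ratio not above library mean plus 5 SD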;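 also: positive B-score marks a calcium rise read as TRPC4 activation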
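Incubation: 45 min room-temperature Fluo4 loading, 110 s read / System: HEK293 cells stably co-expressing mouse TRPC4beta and mu-opioid receptor / Signal: Fluo4 fluorescence, kinetic / Control set: buffer (low) and maximal DAMGO (high) / Measure: integrated baseline-normalised fluorescence ratio, converted to per-well B score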
TRPC6 inhibitor – mouse TRPC6 channel inhibitors, primary screen, cell-based, HEK293, membrane potential dye; AID 2553, 2010; 1.1% of 310,000 active; B-score at 10 µM; Short transient receptor potential channel 6 (Mus musculus), Q61143; ACh-evoked depolarization; hits give low values;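 active = B-score under library mean minus 3 SD, initial fluorescence not abnormally high, positive integrated signal ratio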;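 also: B-score derived from integrated fluorescence ratio over the kinetic read; more negative B-score means stronger inhibition of depolarization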
TRPC4 potent – positive allosteric modulators of TRPC4, primary screen, cell-based, mouse TRPC4beta, HEK293 mu-opioid, Fluo-4 calcium | Short transient receptor potential channel 4 (Mus musculus), Q9QUQ5 | DAMGO EC20, Fluo-4 Ca2+ flux; hits give high values | B-score at 10 µM | 0.42% of 310,000 active;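 active = B-score of calcium response area above 5 SD of library B-scores, with initial fluorescence ratio within 5 SD of library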
TRPC4 sel inh 2 – second check of whether TRPC6 inhibitors also affect mouse TRPC4; shares compounds with TRPC6 inhibitor; 42% of 920 active; HEK293 TRPC4/MOR, membrane potential dye fluorescence; channel activated by saturating DAMGO dose; inhibition, % at 10 µM;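 active = compounds whose fluorescence signal differed from control wells by over 3 SD, either direction, in both duplicate plates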
TRPC4 spec – mouse TRPC4 modulation by TRPC6 hits, confirmation, selectivity assay for TRPC6 inhibitor project, cell-based, HEK293 TRPC4/mu-opioid, membrane potential dye; 61% of 920 active; activity change, negative = inhibition, % at 10 µM; membrane potential fluorescence; shares compounds with TRPC6 inhibitor;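 active = rise or fall in signal beyond 3 SD of buffer-only wells in both replicate plates, either sign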;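 also: integrated kinetic ratio of fluorescence range over baseline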
HEK293 MPD ctr 2-1 – nonspecific membrane potential effects, parental HEK293, confirmation, counter-screen for TRPC6 inhibitor project, cell-based, second counter screen; shares compounds with TRPC6 inhibitor; parental HEK293 membrane potential dye fluorescence; maximal acetylcholine challenge after compound addition; signal change vs control, % at 10 µM; 31% of 920 active;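 active = membrane potential signal moving either way by over 3 SD of the maximum-effect control, in both duplicate plates, meaning non-specific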
HEK293 MPD ctr-1 – membrane potential modulation in parental HEK293, confirmation, counter-screen for TRPC6 inhibitor project, cell-based; AID 2780, 2010; 60% of 920 active; shares compounds with TRPC6 inhibitor; parental HEK293 membrane potential dye fluorescence; membrane potential signal change, % at 10 µM;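 active = membrane potential signal shifting up or down by more than 3 SD of buffer-only wells, on both duplicate plates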
HEK293 MPD ctr-2 – parental HEK293 membrane potential modulation, confirmation, counter-screen for TRPC6 modulator project, cell-based | shares compounds with TRPC6 inhibitor | AID 488924, 2010 | 51% of 2,400 active | membrane potential dye fluorescence | membrane potential signal change, % at 10 µM;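 active = membrane potential signal moves up or down beyond 5 SD from buffer-only wells, on both duplicate plates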
HEK293 MPD ctr 2-2 – parental HEK293 nonspecific activity of TRPC6 modulators, second screen; shares compounds with TRPC6 inhibitor; inhibition, % at 10 µM; membrane potential dye fluorescence; after compound, maximal acetylcholine stimulation; 14% of 2,400 active; AID 488926;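 active = membrane potential signal drops by more than 5 SD from the mean control signal, in both duplicate plates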
TRPC4/MOR mod – TRPC4 modulation by TRPC6 hit compounds, confirmation, selectivity assay for TRPC6 modulator project, cell-based, HEK293 TRPC4/mu-opioid, membrane potential dye, mouse; shares compounds with TRPC6 inhibitor; membrane potential fluorescence; percent change from control (negative = decrease, positive = increase), % at 10 µM; 69% of 2,400 active;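 active = membrane potential signal moved up or down beyond 5 SD of buffer control wells, in both duplicate plates, actives on both sides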
TRPC4 ctr inh 2 – second check of whether TRPC6 modulators also affect mouse TRPC4; shares compounds with TRPC6 inhibitor; HEK293 TRPC4/mu-opioid, membrane potential dye fluorescence; stimulated with maximal-effect DAMGO; inhibition, % at 10 µM; 55% of 2,400 active; AID 488928;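 active = drop in membrane potential signal beyond 5 SD of the control wells in both duplicate plates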;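 also: TRPC4 counter screen for TRPC6 hits run under conditions tuned for TRPC6 not TRPC4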
TRPC6 inh conf – mouse TRPC6 channel inhibitors, confirmation, HEK293 cells, membrane potential dye, duplicate. inhibition, % at 10 µM. 43% of 3,300 active. ACh-evoked depolarization. AID 488960, 2010. shares compounds with TRPC6 inhibitor;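 active = fluorescence ratio falls more than 5 SD below the full-stimulation control mean, in both duplicate runs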;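 also: integrated fluorescence ratio of peak minus minimum over baseline after agonist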
TRPC6 act confirm – mouse TRPC6 channel activators, confirmation, HEK293 cells, membrane potential dye, duplicate. activation, % at 10 µM. shares compounds with TRPC6 inhibitor. HEK293-TRPC6 membrane potential dye fluorescence, FDSS. 11% of 2,800 active;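 active = ratio signal rise beyond 5 SD above unstimulated control wells' mean, seen in both duplicate runs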
Each line names hits and unclear results; the compound was inactive in the other large screens (follow-up assays come after a bar, where shown). Shown are actives, neighbours in structure and some others; about 2.3% of the full set was active somewhere.

CCC1CCCCN1CCCNC(=O)CN1C(=O)COc2ccccc21 (stereo not given)	none
O=C(O)COc1ccccc1/C=N/NC(=O)c1cc2ccccc2cc1O	none
CC1(C)NC(=O)N(CC(=O)N2CCCC(C(F)(F)F)C2)C1=O (stereo not given)	none
c1ccc(CNc2c3ccccc3nc3ccccc23)cc1	TRPC4 inh -7, TRPC6 inhibitor -7.78 | TRPC4 sel inh 2 59.5% | TRPC4 spec -23.2% | HEK293 MPD ctr 2-1 45.0% | HEK293 MPD ctr-1 -449.5% | TRPC6 inh conf inactive | TRPC6 act confirm inactive
Cc1ccc(-n2c(-c3ccccc3)c[n+]3c2CCC3)cc1	none
COc1cccc2sc(N(CCN(C)C)C(=O)c3ccc4c(c3)CCCC4)nc12	TRPC6 inhibitor -6.4 | HEK293 MPD ctr-2 -111% | HEK293 MPD ctr 2-2 98% | TRPC4/MOR mod -34% | TRPC4 ctr inh 2 94% | TRPC6 inh conf 86% | TRPC6 act confirm inactive
CCc1ccccc1Nc1nc2ccccc2n1CC	none
Cc1ccc(NC(=O)Cc2nnc(SCC(=O)NC3CCCC3)n2C)c(C)c1	none
CCCn1nc([N+](=O)[O-])c(C(C#N)c2nc3ccccc3o2)c(Cl)c1=O (stereo not given)	TRPC4 inh -5, TRPC6 inhibitor -7.9 | HEK293 MPD ctr-2 -217% | HEK293 MPD ctr 2-2 inactive | TRPC4/MOR mod -46% | TRPC4 ctr inh 2 81% | TRPC6 inh conf 68% | TRPC6 act confirm inactive
N=C1c2ccccc2CN1c1ccc(N2CCOCC2)c(S(=O)(=O)Nc2ccc(Cl)cc2)c1	TRPC6 inhibitor -7.4 | TRPC4 sel inh 2 36% | TRPC4 spec -13% | HEK293 MPD ctr 2-1 inactive | HEK293 MPD ctr-1 inactive | TRPC6 inh conf inactive | TRPC6 act confirm inactive
CCN(CC)CCn1c2ccccc2c2cnc(N)c(C#N)c21	TRPC4 inh -6, TRPC6 inhibitor -7.2 | TRPC4 sel inh 2 inactive | TRPC4 spec -12% | HEK293 MPD ctr 2-1 inactive | HEK293 MPD ctr-1 -198% | TRPC6 inh conf inactive | TRPC6 act confirm inactive
